PAD4 FP inh – human PAD4 inhibitors, primary screen, biochemical, fluorescence polarization, 1536-well format; Protein-arginine deiminase type-4 (Homo sapiens), Q9UM07; recombinant PAD4, RCA probe fluorescence polarization; inhibition, % at 6.36 µM; 330,000 tested, 0.41% active;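 active = percent inhibition above a cutoff equal to the mean of all tested compounds plus 3 SD, cut at about 15% in these data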;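 note: 0% = PAD4 with RCA probe and DMSO and 100% = probe without PAD4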
TDP2 absorb – human TDP2 enzyme inhibitors, primary screen, biochemical, epi absorbance, recombinant enzyme; Tyrosyl-DNA phosphodiesterase 2 (Homo sapiens), O95551; T5PNP hydrolysis, p-nitrophenol absorbance 415 nm; inhibition, % at 12.8 µM; 370,000 tested, 0.34% active; AID 720702, 2013;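 active = inhibition above the mean of all tested compounds plus 3 SD, set per campaign, cut at about 25% in these data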;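 note: 0% = DMSO with enzyme and 100% = buffer with substrate but no TDP2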
Target sequence (O95551 whole entry, looked up): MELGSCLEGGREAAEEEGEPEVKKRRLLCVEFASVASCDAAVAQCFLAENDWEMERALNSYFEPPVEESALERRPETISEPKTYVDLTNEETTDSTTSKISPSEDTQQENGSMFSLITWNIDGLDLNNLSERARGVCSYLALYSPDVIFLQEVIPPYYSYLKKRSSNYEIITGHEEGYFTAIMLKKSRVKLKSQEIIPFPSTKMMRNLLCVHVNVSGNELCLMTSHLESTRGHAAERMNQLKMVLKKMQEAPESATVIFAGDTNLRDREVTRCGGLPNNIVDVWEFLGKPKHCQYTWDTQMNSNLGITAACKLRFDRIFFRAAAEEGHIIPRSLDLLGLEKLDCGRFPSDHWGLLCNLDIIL
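test system = human TDP2 enzyme | input = TDP2 enzyme at 120 nM final | medium = 50 mM Tris-HCl pH 7.5 with Mg2+, KCl, DTT, BSA | also added = T5PNP substrate, 5 mM | times = 2 h at 37 °C | technique = epi absorbance | benchmarks = high control without enzyme, low control DMSO plus TDP2 | replication = each compound tested once, singlicate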
Apaf-1 inh – inhibitors of human Apaf-1 apoptosome, primary screen, biochemical, DEVD-Rh110 fluorescence, uHTS | reconstituted apoptosome caspase-3 activity | inhibition, % at 20 µM | 330,000 tested, 0.71% active | AID 489030, 2010 | Apoptotic protease-activating factor 1 (Homo sapiens), O14727; active = inhibition of at least 40% at 20 µM;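 note: plate controls were DMSO wells for no effect and DEVD-CHO caspase inhibitor wells for full effect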
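System: reconstituted apoptosome with Apaf-1, cytochrome c, caspase-9, procaspase-3, dATP; Signal: Rh110 fluorescence intensity; Schedule: 30 min compound preincubation, 50 min activation, room temperature; Reagent: cytochrome c trigger plus (Z-DEVD)2-Rh110 caspase-3 substrate.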
CTSL1 counter – Fasciola hepatica cathepsin L1 inhibitors, primary screen, counter-screen for PFM18AAP inhibitor project, biochemical, QFRET, fluorogenic peptide substrate | recombinant F. hepatica cathepsin L1, Z-Leu-Arg-MCA fluorescence | inhibition, % at 5.96 µM | 300,000 tested, 0.49% active | AID 1906, 2009;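 active = inhibition above the mean of all tested compounds plus 3 SD, set per screening campaign, cut at about 17% in these data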;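 note: 0% = plate median of test compound wells and 100% = 1 µM Z-Phe-Ala-diazomethylketone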
GSTO1 counter – inhibitors of recombinant GSTO1, primary screen, counter-screen for RBBP9 inhibitor project, biochemical, fluorescence polarization. 300,000 tested, 1.1% active. activity-based probe fluorescence polarization. Glutathione S-transferase omega-1 (Homo sapiens), P78417. inhibition, % at 5.96 µM;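 active = inhibition above the campaign mean inhibition plus 3 SD, cut at about 35% in these data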;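 note: 0% = GSTO1-1 with DMSO and 100% = wells lacking GSTO1-1 enzyme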
Target sequence (P78417 whole entry, looked up): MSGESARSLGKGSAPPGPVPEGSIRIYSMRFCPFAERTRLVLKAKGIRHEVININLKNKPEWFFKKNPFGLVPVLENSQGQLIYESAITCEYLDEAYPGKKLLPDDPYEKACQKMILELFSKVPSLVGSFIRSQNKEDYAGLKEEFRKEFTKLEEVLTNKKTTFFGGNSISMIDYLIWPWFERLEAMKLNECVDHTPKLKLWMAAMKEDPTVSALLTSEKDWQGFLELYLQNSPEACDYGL
TDP2 inh conf – human TDP2 enzyme inhibitors, retest, confirmation, biochemical, epi absorbance, recombinant enzyme. shares compounds with TDP2 absorb. absorbance read-out. inhibition, % at 12.8 µM. 1,100 tested, 22% active. AID 743263, 2014; in the data active = inhibition above about 25%;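 note: 0% = vehicle with enzyme and 100% = no enzyme buffer only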
* marks the source's active call; other numbers are inactive results; . = no result given. The list is not random: actives were taken first. Their share in the collection is about 1.8%.

SMILES | PAD4 FP inh | TDP2 absorb | Apaf-1 inh | CTSL1 counter | GSTO1 counter | TDP2 inh conf
Cc1cc(O)c(Sc2ncn[nH]2)cc1NS(=O)(=O)c1ccc(Cl)cc1 | 0 | 0 | -1 | . | . | .
C=CCSc1nnc(COc2ccc(=O)n(-c3ccccc3)n2)n1CC | -2 | 25* | -10 | -1 | 6 | 6
CC(=O)c1ccc2c(c1)C1C=CCC1C(C(=O)O)N2 (stereo not given) | . | 12 | 33 | . | . | .
COc1ccc(OC)c(CCNC(=O)CN2C(=O)CCSc3ccccc32)c1 | 4 | 26* | 0 | -4 | 2 | 2
CCOC(=O)c1cc2c(=Cc3ccc(N(C)C)cc3)c3ccccc3n2[n+]1C | . | 52* | . | . | . | 56*
COc1cccc(CNC(=S)OC2CCC23CCC(c2ccccc2)CC3)c1 (stereo not given) | . | 5 | . | . | . | .
Cc1nc2sccn2c(=O)c1S(=O)(=O)N1CCN(c2ccccc2)CC1 | 1 | -9 | 1 | 2 | 6 | .
COc1ccccc1C(=O)Nc1nc(C)cc(C)n1 | 4 | 25* | 3 | 5 | -1 | 1
CC1=C(C(=O)OCC(C)C)C2(O)C(=O)c3ccccc3C2(O)N1 (stereo not given) | -6 | 47* | 24 | 2 | 68* | 20
O=C(O)COc1ccccc1/C=C1\C(=O)Nc2ccc(Br)cc21 | -1 | 29* | 5 | 3 | 22 | 14
CC(NC(=O)C(C)N1CCN(Cc2ccccc2)CC1)c1ccccc1 (stereo not given) | 6 | 25* | -3 | 3 | 2 | -3
Cc1c(NC(=O)c2ccc3c(c2)C(=O)N(CC2CCCO2)C3=O)cccc1C(=O)O (stereo not given) | -1 | 9 | -9 | -1 | 7 | .
CC(C)Oc1ccc(S(=O)(=O)N2CCOCC2)cc1NC(=O)Cc1c(F)cccc1Cl | -2 | 29* | 28 | 4 | 13 | 0
Cc1ccc(NC(=O)C2CCN(S(=O)(=O)c3ccccc3)CC2)cc1 | -6 | 30* | -2 | 1 | 6 | 6
Brc1ccc(-c2nc(-c3ccncc3)no2)cc1 | -2 | 7 | 1 | -5 | -10 | .
Cc1cc(N2CCN(S(C)(=O)=O)C[C@@H]2C)ccc1N1CCN(Cc2ccccc2)[C@@H](C)C1 | . | 0 | . | . | . | .
CCCCCCCC(=O)N[C@H]1CC[C@@]23CCCN2C(=O)CCC[C@H]3[C@H]1C | . | 1 | . | . | . | .
Cc1ccc2[nH]c(O)c(N=Nc3nc4ccccc4s3)c2c1 | 3 | 25* | 14 | 8 | 8 | -18
COC(=O)C1=C(C)N(C)C(C)=C(C(=O)OC)C1c1ccc(C(=O)OC)cc1 | -3 | 7 | 5 | 0 | 4 | .
COc1ccc(NC(=O)CSc2nnc(-c3cc(C)[nH]n3)n2N)cc1OC | -5 | 30* | -4 | 2 | -2 | -7
Cc1ccc(C(=O)Nc2c(-c3ccc(Cl)cc3)[nH][nH]c2=O)cc1 | . | 61* | . | . | . | 27*
COc1ccc(F)cc1S(=O)(=O)NCc1cc(=O)n(C)c(=O)n1C | -3 | 25* | 2 | -1 | 5 | 4
CC(=O)Nc1ccc(CN2CCCN(C)CC2)cc1 | -3 | 27* | -14 | -1 | 1 | -2
CC(=O)c1ccc(OCc2cc(C(=O)NC(C)Cc3ccccn3)no2)cc1 (stereo not given) | -3 | 30* | -2 | 1 | -4 | 5
Cc1nc2cc(NC(=O)N(C)c3ccc4ccccc4c3)ccc2o1 | -10 | 44* | -2 | -1 | 7 | -5
SMILES | PAD4 FP inh | TDP2 absorb | Apaf-1 inh | CTSL1 counter | GSTO1 counter | TDP2 inh conf
Cc1ccc(S(=O)(=O)N2CCC(C(=O)NCCCN3CCOCC3)CC2)cc1C | -4 | 30* | 18 | -1 | 11 | 5
CCCN1CCN(CCCNC(=O)Cn2nc(C)n3c(cc4cc(OC)ccc43)c2=O)CC1 | -2 | 27* | -3 | -1 | 11 | -5
Oc1ccc(-c2nn[nH]n2)c2cccnc12 | . | -4 | . | . | . | .
C=CCN1[C@@H](C)[C@H](c2ccccc2)Oc2cccc(N3CCCC3)c2S1(=O)=O | . | -1 | . | . | . | .
COc1ccc(/C=C/C(=O)NC2CCN(Cc3ccccc3)CC2)cc1OC | 2 | 28* | 7 | 3 | 2 | -8
COc1ccc(-c2n[nH]c(=S)n2-c2cc(OC)ccc2OC)cc1 | -4 | 17 | -7 | 3 | -2 | .
CCCN1CCCCC(NC(=O)c2ccc(-c3ccccc3)cc2)C1=O (stereo not given) | . | 2 | . | . | . | .
Cc1nn(CCO)c(N)c1C1(O)C(=O)Nc2c(Cl)cc(Cl)cc21 (stereo not given) | -3 | 28* | 2 | -2 | 24 | 1
CCOC(=O)C1CCN(C2=C(NS(=O)(=O)c3ccc(Cl)cc3)C(=O)c3ccccc3C2=O)CC1 | -1 | 18 | 14 | -3 | 18 | .
CCCCC(=O)Nc1nnc(SCC(=O)NC2CC2)s1 | 4 | 39* | -5 | -3 | 1 | 3
N#CCC[C@@H]1CC[C@]2(CCCN(Cc3ccccc3)C2)O1 | . | -2 | . | . | . | .
COc1ccccc1N1CCN(CCCCOc2c(OC)cccc2OC)CC1 | -4 | 27* | 2 | -1 | 0 | -5
COC(=O)c1ccc(OCC(O)CNCC(c2ccc(OC)cc2)N(C)C)c(OC)c1 (stereo not given) | 2 | 26* | -3 | -1 | 2 | 13
CSc1ccccc1C(=O)NCC(c1ccco1)N1CCCCC1 (stereo not given) | -6 | -2 | -2 | 0 | 4 | .
COc1ccccc1NC(=O)O[C@@H]1CC[C@@]23CCCN2C(=O)CCC[C@H]3C1 | . | 9 | . | . | . | .
COc1ccc(CCNCCC(=O)Nc2c(C)cc(C)cc2C)cc1OC | 1 | -5 | -8 | -4 | -1 | .
CCc1cc(SC#N)cc(C)c1N | 3 | 32* | 6 | -3 | 0 | 5
C#CCNC(=O)C[C@@H]1C(=O)N(CCc2ccc(Cl)cc2)C2=CCCCC[C@]21C(=O)OC | . | 6 | . | . | . | .
N#Cc1ccccc1NC(=O)CSc1n[nH]c(-c2ccco2)n1 | -4 | 32* | 6 | -2 | 6 | 0
O=C1C=C(Nc2cccnc2)c2ccccc2C1=O | . | 72* | . | . | . | 59*
COc1cccc2c1[C@H](/C=C/c1ccccc1)[C@@H]([C@H](O)COC(C)=O)OC2 | . | -4 | . | . | . | .
N#CCCn1cc(C(=O)N2CCOCC2)c(-c2ccc3c(c2)OCCO3)n1 | -4 | 25* | -8 | 4 | 1 | -9
COc1ccc(Cn2cc(CN3[C@H](C)COc4cc(Br)ccc4S3(=O)=O)nn2)cc1 | . | 0 | . | . | . | .
